Source: ChEMBL document CHEMBL3393048, “Discovery of potent cytotoxic ortho-aryl chalcones as new scaffold targeting tubulin and mitosis with affinity-based fluorescence” (J Med Chem, 2014)
pIC50: −log10 of the molar value. The source made the active and inactive calls. The calls are words filed in the database; no cut-off is given here.

Key:
[1] = test system: A549; test: Antiproliferative activity against human A549 cells after 48 hrs by SRB method; assay type: functional, cell-based; conditions: A549, 48 h
Summary of the method: (§1)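 SRB assay. Cells in DMEM high glucose with 10% FBS were seeded at 5000/well and grown 24 h; a day-0 plate was fixed at that point. Compounds were added in triplicate for 48 h. Cells were fixed with TCA at 4 °C for 1 h, stained with 0.4% SRB, and the dye was solubilized in 10 mM Tris pH 10.4. OD was read at 515 nm with day-0 OD subtracted. IC50 came from nonlinear regression of dose–response curves from at least two independent experiments.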

[2] = Antiproliferative activity against human CNE2 cells after 48 hrs by SRB method; assay type: functional, cell-based; conditions: CNE-2, 48 h
Summary of the method: (§2)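 SRB assay. Cells in DMEM high glucose with 10% FBS were seeded at 5000/well and grown 24 h; a day-0 plate was fixed at that point. Compounds were added in triplicate for 48 h. IC50 came from nonlinear regression of dose–response curves from at least two independent experiments.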

[3] = test system: SW480; test: Antiproliferative activity against human SW480 cells after 48 hrs by SRB method; assay type: functional, cell-based; conditions: SW480, 48 h; summary of the method: as §2
[4] = test system: MCF7; test: Antiproliferative activity against human MCF7 cells after 48 hrs by SRB method; assay type: functional, cell-based; conditions: MCF7, 48 h; summary of the method: as §2
[5] = test system: HepG2; test: Antiproliferative activity against human HepG2 cells after 48 hrs by SRB method; assay type: functional, cell-based; conditions: HepG2, 48 h; summary of the method: as §2
[6] = test system: A2780; test: Antiproliferative activity against human A2780 cells after 48 hrs by SRB method; assay type: functional, cell-based; conditions: A2780, 48 h; summary of the method: as §2
[7] = test system: A2780; test: Antiproliferative activity against taxol-resistant human A2780 cells after 48 hrs by SRB method; assay type: functional, cell-based; conditions: A2780, 48 h; summary of the method: as §2
[8] = Antiproliferative activity against human HCT8 cells after 48 hrs by SRB method; assay type: functional, cell-based; conditions: HCT-8, 48 h; summary of the method: as §2
[9] = Antiproliferative activity against vincristine-resistant human HCT8 cells after 48 hrs by SRB method; assay type: functional, cell-based; conditions: HCT-8, 48 h; summary of the method: as §1
[10] = test system: A549; test: Antiproliferative activity against cis-platinum-resistant human A549 cells after 48 hrs by SRB method; assay type: functional, cell-based; conditions: A549, 48 h; summary of the method: as §1
[11] = test system: MCF7; test: Antiproliferative activity against doxorubicin-resistant human MCF7 cells after 48 hrs by SRB method; assay type: functional, cell-based; conditions: MCF7, 48 h; summary of the method: as §2
[12] = test system: A2780; test: Drug resistance index, ratio of IC50 for taxol-resistant human A2780 cells to IC50 for human A2780 cells; assay type: functional
Summary of the method: (§3)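 Drug resistance index = IC50 in the resistant line / IC50 in its parental line. […] Pairs: A549/CDDP vs A549, MCF-7/DOX vs MCF-7, A2780/TAX vs A2780, HCT-8/VCT vs HCT-8.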

[13] = Drug resistance index, ratio of IC50 for vincristine-resistant human HCT8 cells to IC50 for human HCT8 cells; assay type: functional, HCT-8; summary of the method: as §3
[14] = test system: A549; test: Drug resistance index, ratio of IC50 for cis-platinum-resistant human A549 cells to IC50 for human A549 cells; assay type: functional; summary of the method: as §3
[15] = test system: MCF7; test: Drug resistance index, ratio of IC50 for doxorubicin-resistant human MCF7 cells to IC50 for human MCF7 cells; assay type: functional; summary of the method: as §3
[16] = test system: A549; test: Cell cycle arrest in human A549 cells assessed as accumulation at G2/M phase at 7.81 to 250 nM after 24 hrs by Hoechst 33342 staining-based ArrayScanVTI analysis; assay type: functional
Summary of the method: (§4)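 A549 cells were seeded at 5000/well, cultured overnight, then treated 24 h over a 7.81–250 concentration series. Cells were fixed in prewarmed paraformaldehyde 10 min, permeabilized with Triton X-100, and nuclei stained with Hoechst 33342. Imaging was by ArrayScan VTI high-content analysis. Phase percentage = cells within a gated fluorescence intensity / total cells counted.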

[17] = test system: A549; test: Cell cycle arrest in human A549 cells assessed as accumulation at G2/M phase at 125 nM after 24 hrs by Hoechst 33342 staining-based ArrayScanVTI analysis; assay type: functional; summary of the method: as §4
[18] = molecular target: Tubulin; test: Inhibition of tubulin polymerization (unknown origin) by DAPI staining-based fluorescence microscopy; assay type: protein-complex assay, Homo sapiens
Summary of the method: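 Purified tubulin (99% pure; 20 μM as supplied) mixed with compound in general tubulin buffer (80 mM PIPES pH 6.9, 2.0 mM MgCl₂, 0.5 mM EGTA) with 1 mM GTP, 20% glycerol and DAPI reporter. Polymerization tracked kinetically at 37 °C as fluorescence rise (ex 360, em 450 nm). Duplicate wells per concentration. IC50 from at least two independent experiments.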

[19] = test system: A549; test: Cell cycle arrest in human A549 cells assessed as accumulation at G2/M phase at 31.25 nM after 24 hrs by Hoechst 33342 staining-based ArrayScanVTI analysis; assay type: functional
[20] = test system: A549; test: Induction of apoptosis in human A549 cells assessed as late apoptotic cells at 0.25 uM after 48 hrs by Annexin V-FITC/propidium iodide staining-based flow cytometry (reference value: 0.10%); assay type: functional
[21] = test system: A549; test: Induction of apoptosis in human A549 cells assessed as early apoptotic cells at 0.25 uM after 48 hrs by Annexin V-FITC/propidium iodide staining-based flow cytometry (reference value: 0.47%); assay type: functional
[22] = test system: A549; test: Induction of apoptosis in human A549 cells assessed as necrotic cells at 0.25 uM after 48 hrs by Annexin V-FITC/propidium iodide staining-based flow cytometry (reference value: 0.06%); assay type: functional
[23] = test system: A549; test: Induction of apoptosis in human A549 cells assessed as viable cells at 0.25 uM after 48 hrs by Annexin V-FITC/propidium iodide staining-based flow cytometry (reference value: 99.37%); assay type: functional; conditions: A549, 48 h, read-out: Activity
[24] = molecular target: T1, Tubulin (Homo sapiens) (UniProt P68371+Q9H4B7+P0DPH7+P68366+Q13509+Q71U36+P04350+Q3ZCM7+P07437+P68363+Q9BQE3+Q6PEY2+Q13885+Q9BVA1+Q9BUF5); test: Displacement of (E)-3-(4-(Dimethylamino)phenyl)-1-(4'-fluoro[1,1'-biphenyl]-2-yl)prop-2-en-1-one from tubulin (unknown origin) by fluorescence assay; assay type: protein-complex assay
Summary of the method: (§5)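 Competition assay. Tubulin (4 μM) and probe (8 μM) in general tubulin buffer at 37 °C were incubated until fluorescence plateaued (about 30 min; excitation 430, emission 510 nm). Competitors were then added at 0–80 μM and kinetics recorded at 37 °C. The stable F/F0 ratio was plotted against competitor concentration and fitted.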

[25] = molecular target: T1, Tubulin (Homo sapiens); test: Binding affinity to tubulin (unknown origin) by fluorescence assay in presence of DTNB; assay type: protein-complex assay
[26] = test system: A549; test: Induction of microtubule disruption in human A549 cells assessed as massive and dotted microtubule disorder formation at 31 nM after 24 hrs by DAPI staining-based immunofluorescence microscopy; assay type: cell-based
[27] = test system: A549; test: Induction of microtubule disruption in human A549 cells assessed as multipolarization of spindle at 31 nM after 24 hrs by DAPI staining-based immunofluorescence microscopy; assay type: cell-based
[28] = test system: A549; test: Induction of microtubule disruption in human A549 cells assessed as multinucleation at 31 nM after 24 hrs by DAPI staining-based immunofluorescence microscopy; assay type: cell-based
[29] = test system: A549; test: Antimitotic activity in human A549 cells assessed as inhibition of microtubule reassembly in interphase cells at 31 nM incubated for 24 hrs followed by cold treatment for 1 hr measured after 15 mins warm up by DAPI staining-based immunofluorescence microscopy; assay type: functional, cell-based
Summary of the method: (§6)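 A549 cells, 6 × 10⁴ per confocal dish, grown 24 h, then exposed 24 h (vehicle 0.5% DMSO, 37 °C). Dishes were held on ice 1 h to depolymerize microtubules, then rewarmed at 37 °C for 0, 5, 10 or 15 min. Cells were fixed in prewarmed paraformaldehyde 15 min and permeabilized with Triton X-100. […] Imaged by confocal microscopy.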

[30] = test system: A549; test: Antimitotic activity in human A549 cells assessed as inhibition of microtubule reassembly in mitotic cells at 31 nM incubated for 24 hrs followed by cold treatment for 1 hr measured after 15 mins warm up by DAPI staining-based immunofluorescence microscopy; assay type: functional, cell-based; summary of the method: as §6
[31] = test system: A549; test: Antimitotic activity in human A549 cells assessed as disorganized mitosis at 31 nM incubated for 24 hrs followed by cold treatment for 1 hr measured after 15 mins warm up by DAPI staining-based immunofluorescence microscopy; assay type: functional, cell-based; summary of the method: as §6
[32] = test system: A549; test: Antimitotic activity in human A549 cells assessed as multipolarization of spindle at 31 nM incubated for 24 hrs followed by cold treatment for 1 hr measured after 15 mins warm up by DAPI staining-based immunofluorescence microscopy; assay type: functional, cell-based; summary of the method: as §6
[33] = test system: A549; test: Antimitotic activity in human A549 cells assessed as multinucleation at 31 nM incubated for 24 hrs followed by cold treatment for 1 hr measured after 15 mins warm up by DAPI staining-based immunofluorescence microscopy; assay type: functional, cell-based; summary of the method: as §6
[34] = molecular target: T1, Tubulin (Homo sapiens); test: Binding affinity to tubulin (unknown origin) after 30 mins by fluorescence assay; assay type: protein-complex assay
Summary of the method: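 Intrinsic fluorescence on tubulin binding. Compounds were mixed with tubulin (4 μM or 8 μM) in general tubulin buffer and incubated 30 min. Readings were excitation 430/emission 510 nm or excitation 365/emission 465 nm, with kinetic reads from mixing. ΔF = stable emission minus tubulin-only fluorescence. Optimal wavelengths were set by wavelength scanning.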

[35] = molecular target: T1, Tubulin (Homo sapiens); test: Displacement of (E)-3-(4-(Dimethylamino)phenyl)-1-(4'-fluoro[1,1'-biphenyl]-2-yl)prop-2-en-1-one from tubulin (unknown origin) at 2 uM by fluorescence assay; assay type: protein-complex assay; summary of the method: as §5
[36] = test system: A549; test: Antitumor activity against human A549 cells xenografted in BALB/c nude mouse assessed as reduction in tumor weight at 2 mg/kg, ip administered every other day for 2 weeks (reference value: 1.446 gm); assay type: functional; conditions: route intraperitoneal
[37] = test system: A549; test: Antitumor activity against human A549 cells xenografted in BALB/c nude mouse assessed as reduction in tumor volume at 2 mg/kg, ip administered every other day for 2 weeks (reference value: 1806.9 mm'3); assay type: functional; conditions: route intraperitoneal
[38] = test system: Mus musculus; test: Toxicity in BALB/c nude mouse xenografted with human A549 cells assessed as body weight at 2 mg/kg, ip administered every other day for 2 weeks; assay type: organism-based; set-up: dose 2 mg/kg, route intraperitoneal; conditions: in vivo, 336 h
Summary of the method: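 Female BALB/c nude mice, 5 weeks old, given 1 × 10⁷ A549 cells subcutaneously in the right flank. At about 100 mm³ tumor volume, randomized into groups of eight. Dosed ip at 2 mg/kg every other day for 2 weeks. Controls received normal saline with 0.5% DMSO and 5% Kolliphor HS 15. Body weight monitored throughout.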

SMILES	pIC50 [1]	pIC50 [2]	pIC50 [3]	pIC50 [4]	pIC50 [5]	pIC50 [6]	pIC50 [7]	pIC50 [8]	pIC50 [9]	pIC50 [10]	pIC50 [11]	Ratio IC50 [12]	Ratio IC50 [13]	Ratio IC50 [14]	Ratio IC50 [15]	Activity [16]	pIC50 [18]	Activity [19]	further results
COc1ccc(/C=C/C(=O)c2ccccc2-c2ccc(F)cc2)cc1	6.85	7.28	7.21	6.17	7.03	6.77	6.16	6.66	6.64	6.68	6.92	4.1	1	1.1	0.29	Active	5.74	–	Activity [17]: Active
COc1cc2c(c(OC)c1OC)-c1ccc(OC)c(=O)cc1[C@@H](NC(C)=O)CC2 [COLCHICINE]	7.30	–	–	–	–	–	–	–	–	–	–	–	–	–	–	–	–	Active	Activity [20]: 37.72%; Activity [21]: 36.19%; Activity [22]: 6.93%; viability at 0.25 µM [23]: 19.2%
CC[C@]1(O)C[C@H]2CN(CCc3c([nH]c4ccccc34)[C@@](C(=O)OC)(c3cc4c(cc3OC)N(C=O)[C@H]3[C@@](O)(C(=O)OC)[C@H](OC(C)=O)[C@]5(CC)C=CCN6CC[C@]43[C@@H]65)C2)C1 [VINCRISTINE]	–	–	–	–	–	–	6.03	–	5.72	7.25	5.37	–	–	4.7	1063	–	–	–	Activity [24]: inactive
COc1ccc(/C=C/C(=O)c2ccccc2-c2cccc(F)c2)cc1O	7.96	7.77	8.00	7.19	8.10	7.89	6.64	7.80	7.24	6.74	8.70	18	3.6	16	0.03	Active	6.31	Active	Activity [25]: inactive; Activity [26]: Active; Activity [27]: Active; Activity [28]: Active; inhibition [29]: Active; inhibition [30]: Active; Activity [31]: Active; Activity [32]: Active; Activity [33]: Active; Activity [34]: Dose-dependent effect; Activity [35]: Active; Activity [36]: 0.641 g; Activity [37]: 965.6 mm3; Activity [38]: Non-toxic
